Laboratory results from ChEMBL document CHEMBL1148068, “Bistramides A, B, C, D, and K: a new class of bioactive cyclic polyethers from Lissoclinum bistratum” (J Nat Prod, 1994).
≈ marks a conversion by molar mass, not a printed value. Calls of active or inactive are those of the source. The rule behind the calls is not given here.

Columns and labels:
P388 [1] = experiment: Cytotoxicity against mouse P388 cells after 72 hrs by MTT assay; format: functional, cell-based; conditions: P388, 72 h
Summary of the method: (§1)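 Cells were seeded in microtiter plates at 0.1 × 10^3 cells/ml. Growth was estimated at 72 h by MTT conversion to formazan. Values are means of 3 experiments.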

[2] = Cell cycle arrest in human NSCLC-N6 cells assessed as reduction in accumulation at S phase by flow cytometry; format: functional, cell-based
Summary of the method: (§2)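 NSCLC-N6 cells were grown in RPMI 1640 with 5% FCS, penicillin, streptomycin and 2 mM glutamine. 0.8 × 10^3 cells were cultured in flasks with or without compound for 48 h. Medium was removed and cells stained in situ with Vindelov solution. DNA content of 2000 nuclei was measured by flow cytometry to give DNA histograms.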

KB = experiment: Cytotoxicity against human KB cells after 72 hrs by MTT assay; format: functional, cell-based; summary of the method: as §1
[3] = Cytotoxicity against human NSCLC-N6 cells after 72 hrs by MTT assay; format: functional, cell-based; conditions: NSCLC-N6, 72 h
Summary of the method: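 Cells originated from a nude-mouse graft and were cultured in RPMI 1640 with 5% fetal calf serum, penicillin, streptomycin and 2 mM glutamine. They were seeded in microtiter plates at 0.1 × 10^3 cells/ml. Growth was read by MTT-to-formazan conversion at 72 h. Values are means of 3 experiments.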

NSCLC-N6 = experiment: Induction of polyploidy in human NSCLC-N6 cells assessed as 4N chromosome levels at 1 ug/ml by DNA cytogram; format: functional, cell-based; summary of the method: as §2
P388 [4] = experiment: Antitumor activity against mouse P388 cells xenografted mouse at 0.4 mg/kg, ip administered as 3 doses; format: functional; conditions: route intraperitoneal
[5] = Cell cycle arrest in human NSCLC-N6 cells assessed as increase in accumulation at G2M phase by flow cytometry; format: functional, cell-based; summary of the method: as §2
P388 [6] = experiment: Cytotoxicity against mouse doxorubicin resistant P388 cells after 72 hrs by MTT assay; format: functional, cell-based; conditions: P388, 72 h; summary of the method: as §1
B16 = experiment: Cytotoxicity against mouse B16 cells after 72 hrs by MTT assay; format: functional, cell-based; conditions: B16, 72 h; summary of the method: as §1
HT-29 = experiment: Cytotoxicity against human HT-29 cells after 72 hrs by MTT assay; format: functional, cell-based; conditions: HT-29, 72 h; summary of the method: as §1
[7] = Antitumor activity against human NSCLC-N6 cells xenografted mouse at 20 mg/kg, iv administered as 4 doses measured after 30 days; format: functional
Summary of the method: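 Nude mice carried sc NSCLC-N6 xenografts, serially passaged as mechanically dispersed tumour (about 1 g in 4.8 ml saline, 0.2 ml per mouse). Six mice per group were treated once tumours reached 50–200 mm3. Each received 20 mg/kg iv on days 1, 5, 9 and 11 (4 doses), in physiological saline with 2% DMSO.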

[8] = Cell cycle arrest in human NSCLC-N6 cells assessed as accumulation at G1 phase by flow cytometry; format: functional, cell-based; summary of the method: as §2
[9] = Antitumor activity against human NSCLC-N6 cells xenografted mouse at 10 mg/kg/day, ip administered for 16 days measured after 30 days; format: functional; conditions: route intraperitoneal
Summary of the method: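 NSCLC-N6 tumour maintained by serial sc transplant in nude mice: 0.2 ml of a suspension from about 1 g of mechanically dispersed excised tumour in 4.8 ml sterile saline. Groups of six mice were treated once tumours reached 50–200 mm3. Dosing was 10 mg/kg ip daily on days 1–16, in physiological saline with 2% DMSO.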

With `C/C=C/C(=O)C[C@H]1CC[C@H](C)[C@H](CC(=O)NC[C@H](O)[C@H](C)C(=O)NCCC[C@H]2O[C@@]3(CCC[C@H](CC[C@H](C)/C=C(\C)[C@H](C)O)O3)CC[C@@H]2C)O1` [BISTRAMIDE A] the IC50 (P388 [1]) was 0.2 µg/mL (≈ 0.284 µM), the Activity [2] was “Active” and the IC50 (KB) was 0.53 µg/mL (≈ 0.752 µM). The IC50 [3] was 0.03 µg/mL (≈ 0.0426 µM), the Activity (NSCLC-N6) was “Active” and the T/C (P388 [4]) was 118%. For the same molecule, the Activity [5] was “Active”, the IC50 (P388 [6]) was 0.05 µg/mL (≈ 0.0709 µM) and the IC50 (B16) was 0.1 µg/mL (≈ 0.142 µM). For the same molecule, the IC50 (HT-29) was 0.32 µg/mL (≈ 0.454 µM).

In the case of `CCCC(=O)CC1CCC(C)C(CC(=O)NCC(O)C(C)C(=O)NCCCC2OC3(CCCC(CCC(C)/C=C(\C)C(C)O)O3)CCC2C)O1` (stereo unspecified) [BISTRAMIDE B], the IC50 (P388 [1]) is reported as 0.2 µg/mL (≈ 0.283 µM), the Activity [2] is reported as “Active” and the IC50 (KB) is reported as 2.1 µg/mL (≈ 2.97 µM). For the same molecule, the IC50 [3] was 0.32 µg/mL (≈ 0.453 µM), the IC50 (P388 [6]) was 1.16 µg/mL (≈ 1.64 µM) and the IC50 (B16) was 1.2 µg/mL (≈ 1.7 µM). It also gave an IC50 (HT-29) of 0.71 µg/mL (≈ 1 µM).

For `C/C=C/C(=O)C[C@H]1CC[C@H](C)[C@H](CC(=O)NC[C@H](O)[C@H](C)C(=O)NCCC[C@H]2O[C@@]3(CCC[C@@H](CC[C@H](C)/C=C(\C)C(C)=O)O3)CC[C@@H]2C)O1` [BISTRAMIDE C], the IC50 (P388 [1]) was 0.02 µg/mL (≈ 0.0285 µM), the Activity [2] was “Active” and the IC50 (KB) was 0.65 µg/mL (≈ 0.925 µM). The IC50 [3] was 0.05 µg/mL (≈ 0.0711 µM), the IC50 (P388 [6]) was 0.05 µg/mL (≈ 0.0711 µM) and the IC50 (B16) was 0.06 µg/mL (≈ 0.0854 µM). It also gave an IC50 (HT-29) of 0.5 µg/mL (≈ 0.711 µM).

With `C/C=C/[C@H](O)CC1CCC(C)C(CC(=O)NCC(O)C(C)C(=O)NCCCC2OC3(CCCC(CCC(C)/C=C(\C)C(C)O)O3)CCC2C)O1` (stereo partly specified) [BISTRAMIDE D] the IC50 (P388 [1]) was 0.36 µg/mL (≈ 0.509 µM), the Activity [2] was “Active” and the IC50 (KB) was 10 µg/mL (≈ 14.1 µM). For the same molecule, the IC50 [3] was 3.43 µg/mL (≈ 4.85 µM), the IC50 (P388 [6]) was 5.82 µg/mL (≈ 8.23 µM) and the T/C [7] was 53%. The IC50 (B16) was 0.1 µg/mL (≈ 0.141 µM) and the IC50 (HT-29) was 2.76 µg/mL (≈ 3.9 µM).

In the case of `C/C=C/C(O)C/C=C/CC(C)C(O)CC(=O)NCC(O)C(C)C(=O)NCCCC1OC2(CCCC(CCC(C)/C=C(\C)C(C)O)O2)CCC1C` (stereo unspecified) [BISTRAMIDE K], the Activity [8] is reported as “Active”, the IC50 (P388 [1]) is reported as 0.57 µg/mL (≈ 0.806 µM) and the IC50 (KB) is reported as over 10 µg/mL. For the same molecule, the IC50 [3] was 3.23 µg/mL (≈ 4.57 µM), the IC50 (P388 [6]) was over 10 µg/mL and the IC50 (B16) was 1.9 µg/mL (≈ 2.69 µM). It also gave a T/C [9] of 49% and an IC50 (HT-29) of 5.6 µg/mL (≈ 7.92 µM).

For `Sc1ncnc2nc[nH]c12` [MERCAPTOPURINE ANHYDROUS], the IC50 (P388 [1]) was 0.7 µg/mL (≈ 4.6 µM), the IC50 (KB) was 0.55 µg/mL (≈ 3.61 µM) and the IC50 [3] was 0.79 µg/mL (≈ 5.19 µM). For the same molecule, the IC50 (P388 [6]) was 0.26 µg/mL (≈ 1.71 µM), the IC50 (B16) was 0.8 µg/mL (≈ 5.26 µM) and the IC50 (HT-29) was 0.87 µg/mL (≈ 5.72 µM).
